Data as given in ChEMBL document CHEMBL3091303, “1,3-Dialkyl-substituted tetrahydropyrimido[1,2-f]purine-2,4-diones as multiple target drugs for the potential treatment of neurodegenerative diseases” (Bioorg Med Chem, 2013).

Tests used:
[1] = molecular target: T1, Adenosine receptor A3 (Homo sapiens) (UniProt P0DMS8); assay: Displacement of [3H]PSB-11 from human adenosine A3 receptor expressed in CHO cells relative to control; format: cell-based; parameters: concentration or dose not given beside the values; conditions: concentration not given here
T1 sequence (whole entry): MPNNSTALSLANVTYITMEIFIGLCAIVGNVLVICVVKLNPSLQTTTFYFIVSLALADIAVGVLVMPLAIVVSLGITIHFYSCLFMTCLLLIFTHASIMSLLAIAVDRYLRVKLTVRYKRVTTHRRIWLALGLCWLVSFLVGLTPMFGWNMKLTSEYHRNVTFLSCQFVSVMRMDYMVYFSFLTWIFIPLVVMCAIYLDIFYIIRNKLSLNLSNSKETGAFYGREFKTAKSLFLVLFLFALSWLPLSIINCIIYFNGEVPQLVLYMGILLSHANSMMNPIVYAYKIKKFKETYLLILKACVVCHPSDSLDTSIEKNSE

[2] = molecular target: T2, MAO-B (amine oxidase [flavin-containing] B) (Homo sapiens, UniProt P27338); assay: Inhibition of human MAO-B at 10 uM relative to control
T2 sequence (P27338 whole entry): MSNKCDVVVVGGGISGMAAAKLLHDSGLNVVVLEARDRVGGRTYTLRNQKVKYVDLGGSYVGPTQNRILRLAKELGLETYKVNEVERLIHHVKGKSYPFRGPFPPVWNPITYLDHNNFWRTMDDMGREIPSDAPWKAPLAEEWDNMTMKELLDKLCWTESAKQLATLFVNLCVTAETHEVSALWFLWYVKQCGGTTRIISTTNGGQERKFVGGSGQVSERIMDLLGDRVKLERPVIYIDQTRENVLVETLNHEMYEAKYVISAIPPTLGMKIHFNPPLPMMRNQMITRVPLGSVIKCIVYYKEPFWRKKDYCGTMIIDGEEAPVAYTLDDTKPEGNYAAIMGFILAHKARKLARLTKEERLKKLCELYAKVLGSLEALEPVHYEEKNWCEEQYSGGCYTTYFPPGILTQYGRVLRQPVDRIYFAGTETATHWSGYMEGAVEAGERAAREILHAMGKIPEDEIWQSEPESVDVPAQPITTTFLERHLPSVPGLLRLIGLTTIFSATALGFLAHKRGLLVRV
Outline: (§1)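 Human MAO-A and MAO-B inhibition, screened first at a test concentration of 10 µM.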

[3] = molecular target: T3, Adenosine receptor A2b (Homo sapiens) (UniProt P29275); assay: Displacement of [3H]PSB-603 from human adenosine A2B receptor relative to control; parameters: concentration or dose not given beside the values; conditions: concentration not given here
T3 sequence (whole entry): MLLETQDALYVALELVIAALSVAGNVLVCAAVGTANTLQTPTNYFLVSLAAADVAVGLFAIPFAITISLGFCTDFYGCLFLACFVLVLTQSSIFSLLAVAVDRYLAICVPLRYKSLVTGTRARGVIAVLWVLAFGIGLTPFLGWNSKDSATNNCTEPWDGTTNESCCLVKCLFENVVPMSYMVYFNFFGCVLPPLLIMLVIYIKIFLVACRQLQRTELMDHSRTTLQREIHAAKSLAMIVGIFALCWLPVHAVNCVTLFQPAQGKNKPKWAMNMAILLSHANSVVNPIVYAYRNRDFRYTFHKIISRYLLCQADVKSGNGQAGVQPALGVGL

[4] = molecular target: T4, Adenosine receptor A1 (Rattus norvegicus, UniProt P25099); assay: Displacement of [3H]CCPA from adenosine A1 receptor in rat brain cortex; format: tissue-based
T4 sequence (P25099 whole entry): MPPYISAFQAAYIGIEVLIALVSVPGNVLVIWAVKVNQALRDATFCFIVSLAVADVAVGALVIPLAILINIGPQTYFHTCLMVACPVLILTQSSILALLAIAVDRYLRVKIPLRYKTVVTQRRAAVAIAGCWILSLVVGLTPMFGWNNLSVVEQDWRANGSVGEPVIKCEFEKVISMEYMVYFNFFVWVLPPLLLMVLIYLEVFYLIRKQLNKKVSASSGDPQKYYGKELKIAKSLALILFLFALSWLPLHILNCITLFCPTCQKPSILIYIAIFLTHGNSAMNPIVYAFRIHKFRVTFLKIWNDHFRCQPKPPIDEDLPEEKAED
Outline: (§2)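 Radioligand binding to rat A1 receptors in rat brain cortical membrane preparations. Values are given as Ki, or as % inhibition of radioligand binding at the indicated concentration.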

[5] = molecular target: T5, Adenosine receptor A2a (Rattus norvegicus, UniProt P30543); assay: Displacement of [3H]MSX-2 from adenosine A2A receptor in rat brain striatum; format: tissue-based
[6] = molecular target: T6, Adenosine receptor A1 (Rattus norvegicus) (UniProt P25099); assay: Displacement of [3H]CCPA from adenosine A1 receptor in rat brain cortex relative to control; format: tissue-based; parameters: concentration or dose not given beside the values; conditions: concentration not given here; outline: as §2
T6 sequence (whole entry): T4 sequence (P25099 whole entry)

[7] = molecular target: T7, Amine oxidase [flavin-containing] B (Homo sapiens, UniProt P27338); assay: Inhibition of human MAO-B
T7 sequence (P27338 whole entry): T2 sequence (P27338 whole entry)

[8] = molecular target: T8, Adenosine receptor A2b (Homo sapiens, UniProt P29275); assay: Displacement of [3H]PSB-603 from human adenosine A2B receptor
T8 sequence (P29275 whole entry): T3 sequence (whole entry)

[9] = molecular target: Adenosine receptor A2a (Rattus norvegicus) (UniProt P30543); assay: Displacement of [3H]MSX-2 from adenosine A2A receptor in rat brain striatum relative to control; format: tissue-based; parameters: concentration or dose not given beside the values; conditions: concentration not given here
Outline: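 Radioligand binding to rat A2A receptors in rat brain striatal membrane preparations, reported as % inhibition of radioligand binding at the indicated concentration.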

[10] = molecular target: T9, Adenosine receptor A3 (Homo sapiens, UniProt P0DMS8); assay: Displacement of [3H]PSB-11 from human adenosine A3 receptor expressed in CHO cells; format: cell-based
T9 sequence (P0DMS8 whole entry): T1 sequence (whole entry)

[11] = molecular target: T10, Amine oxidase [flavin-containing] A (Homo sapiens, UniProt P21397); assay: Inhibition of human MAO-A; outline: as §1
T10 sequence (P21397 whole entry): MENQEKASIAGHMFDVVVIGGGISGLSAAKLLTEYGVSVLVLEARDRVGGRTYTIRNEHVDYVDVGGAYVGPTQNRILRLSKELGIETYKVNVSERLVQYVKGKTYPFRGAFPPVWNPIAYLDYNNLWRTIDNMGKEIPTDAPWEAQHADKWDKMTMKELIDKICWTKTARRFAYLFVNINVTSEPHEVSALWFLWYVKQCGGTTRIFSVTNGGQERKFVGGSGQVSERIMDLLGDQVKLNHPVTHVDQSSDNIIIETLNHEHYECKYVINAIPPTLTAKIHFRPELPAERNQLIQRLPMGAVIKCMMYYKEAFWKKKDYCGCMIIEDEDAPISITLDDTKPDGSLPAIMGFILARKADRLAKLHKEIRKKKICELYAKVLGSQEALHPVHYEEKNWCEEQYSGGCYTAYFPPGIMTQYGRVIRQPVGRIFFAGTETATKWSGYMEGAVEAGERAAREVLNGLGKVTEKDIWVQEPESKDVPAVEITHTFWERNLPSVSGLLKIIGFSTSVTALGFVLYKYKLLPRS

[12] = molecular target: T11, MAO-A (amine oxidase [flavin-containing] A) (Homo sapiens, UniProt P21397); assay: Inhibition of human MAO-A at 10 uM relative to control; outline: as §1
T11 sequence (P21397 whole entry): T10 sequence (P21397 whole entry)

[13] = molecular target: T9, Adenosine receptor A3; assay: Binding affinity to human adenosine A3 receptor
[14] = molecular target: T12, Adenosine receptor A2a (Homo sapiens, UniProt P29274); assay: Binding affinity to human adenosine A2A receptor
[15] = molecular target: T13, Adenosine receptor A1 (Homo sapiens, UniProt P30542); assay: Displacement of [3H]CCPA from human adenosine A1 receptor expressed in CHO cells; format: cell-based
T13 sequence (P30542 whole entry): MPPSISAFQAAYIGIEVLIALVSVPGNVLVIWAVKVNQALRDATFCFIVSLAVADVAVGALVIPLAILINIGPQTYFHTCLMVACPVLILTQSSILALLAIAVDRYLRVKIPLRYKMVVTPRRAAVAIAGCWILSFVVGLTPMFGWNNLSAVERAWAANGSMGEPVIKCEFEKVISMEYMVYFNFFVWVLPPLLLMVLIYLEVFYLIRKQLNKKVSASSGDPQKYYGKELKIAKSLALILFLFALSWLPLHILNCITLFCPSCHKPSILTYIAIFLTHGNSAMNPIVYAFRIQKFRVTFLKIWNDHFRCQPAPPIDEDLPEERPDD
Outline: (§3)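 Radioligand binding to human receptors recombinantly expressed in Chinese hamster ovary (CHO) cells. Results are Ki, or % inhibition of radioligand binding at the indicated concentration.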

[16] = molecular target: T13, Adenosine receptor A1; assay: Binding affinity to human adenosine A1 receptor
[17] = molecular target: T4, Adenosine receptor A1; assay: Binding affinity to rat adenosine A1 receptor
[18] = molecular target: T5, Adenosine receptor A2a; assay: Binding affinity to rat adenosine A2A receptor
[19] = molecular target: T8, Adenosine receptor A2b; assay: Binding affinity to human adenosine A2B receptor
[20] = molecular target: T12, Adenosine receptor A2a; assay: Displacement of [3H]MSX-2 from human adenosine A2A receptor expressed in CHO cells; format: cell-based; outline: as §3
[21] = molecular target: T14, Adenosine receptor A1 (Homo sapiens) (UniProt P30542); assay: Displacement of [3H]CCPA from human adenosine A1 receptor expressed in CHO cells relative to control; format: cell-based; conditions: concentration not given here; outline: as §3
T14 sequence (whole entry): T13 sequence (P30542 whole entry)

[22] = organism: Rattus norvegicus; assay: Selectivity ratio of Ki for adenosine A2A receptor in rat brain striatum to Ki for adenosine A1 receptor in rat brain cortex; format: tissue-based
[23] = system: Adenosine receptor A1/A2A (Homo sapiens); assay: Selectivity ratio of Ki for human adenosine A1 receptor to Ki for human adenosine A2A receptor

T5 sequence (P30543 whole entry): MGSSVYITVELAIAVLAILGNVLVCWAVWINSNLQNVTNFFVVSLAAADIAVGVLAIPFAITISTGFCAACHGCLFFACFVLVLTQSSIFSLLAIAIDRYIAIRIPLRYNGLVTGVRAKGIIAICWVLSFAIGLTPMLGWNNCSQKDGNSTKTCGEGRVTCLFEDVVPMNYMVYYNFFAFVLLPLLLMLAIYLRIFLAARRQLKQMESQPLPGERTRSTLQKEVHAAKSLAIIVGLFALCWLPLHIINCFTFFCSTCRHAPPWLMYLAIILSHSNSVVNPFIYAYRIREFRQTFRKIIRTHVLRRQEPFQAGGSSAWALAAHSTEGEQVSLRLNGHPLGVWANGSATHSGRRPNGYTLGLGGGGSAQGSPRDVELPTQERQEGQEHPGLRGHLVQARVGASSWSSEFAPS
T12 sequence (P29274 whole entry): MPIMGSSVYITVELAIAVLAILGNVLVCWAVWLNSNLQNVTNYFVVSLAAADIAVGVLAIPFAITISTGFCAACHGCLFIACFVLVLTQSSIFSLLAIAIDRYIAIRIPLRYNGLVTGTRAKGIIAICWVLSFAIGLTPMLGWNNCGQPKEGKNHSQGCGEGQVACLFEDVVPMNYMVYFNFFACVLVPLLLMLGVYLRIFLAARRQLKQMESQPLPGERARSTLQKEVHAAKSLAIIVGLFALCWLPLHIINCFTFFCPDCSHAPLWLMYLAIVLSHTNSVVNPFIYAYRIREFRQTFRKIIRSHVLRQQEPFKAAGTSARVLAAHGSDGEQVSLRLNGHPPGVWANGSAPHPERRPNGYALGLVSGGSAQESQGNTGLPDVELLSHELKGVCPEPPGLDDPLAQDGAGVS
Sequence of Adenosine receptor A2a (Rattus norvegicus) (P30543 whole entry): as the sequence (P30543 whole entry) above

SMILES	inhibition [1] [%]	inhibition at 10 µM [2] [%]	inhibition [3] [%]	Ki [4] [µM]	Ki [5] [µM]	inhibition [6] [%]	IC50 [7] [µM]	Ki [8] [µM]	Ki [10] [µM]	IC50 [11] [µM]	inhibition at 10 µM [12] [%]	Ki [15] [µM]	Ki [20] [µM]	inhibition [21] [%]	further results
Cn1c(=O)c2c(nc3n2CCCN3CC(=O)N2CCN(c3ccc(Cl)cc3)CC2)n(C)c1=O	24	60	-7	> 1.5	> 10	0	2.2	> 1	> 1	> 10	13	–	–	–	inhibition [9]: 39%
Cn1c(=O)c2c(nc3n2CCCN3c2ccc(F)cc2)n(C)c1=O	–	–	–	> 25	–	–	–	10	13.3	–	–	16.7	1.18	–	Ki [13]: 13.3 µM; Ki [14]: 1.88 µM; Ki [16]: 16.7 µM; Ki [17]: > 25 µM; Ki [18]: 0.147 µM; Ki [19]: 10 µM
Cn1c(=O)c2c(nc3n2CCCN3Cc2cccc(Cl)c2)n(C)c1=O	–	–	10	0.432	0.802	–	0.344	> 1	15.2	> 10	2	> 10	2.03	21	–
C#CCn1c(=O)c2c(nc3n2CCCN3c2cccc(Br)c2)n(C)c1=O	34	46	–	0.313	0.932	–	10	3.86	> 10	–	–	> 10	0.284	21	Ratio Ki [22]: 3; Ratio Ki [23]: > 35
Cn1c(=O)c2c(nc3n2CCCN3c2ccc(Cl)cc2)n(C)c1=O	15	6	10	≥ 25	1.21	47	10	> 1	> 10	> 10	6	10	–	30	–
